This excerpt belongs to a sample that is enriched for hits.
UPR CHOP act: activators of apoptotic arm of unfolded protein response (CHOP); CHO-CHOP luciferase reporter, UPR activation, luminescence; percent of tunicamycin response over DMSO baseline; activation, % at 10 µM; hit rate 0.34% among 330,000; AID 449763;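 active = at 10 µM dose, activation of 40% or more, normalized to positive control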
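Assay system: CHO cells with stable CHOP pathway luciferase reporter; Buffer or medium: F12 plus 10% serum; Times: 16-18 h cell attachment, then 6 h compound exposure, 37 °C; Signal: luciferase luminescence; Read-out basis: percent activation relative to tunicamycin control; Control set: tunicamycin high control, DMSO low control.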
CHOP inh: CHOP inhibition in unfolded protein response; CHO-K1 CHOP-promoter luciferase, tunicamycin-induced, 15-18 h; inhibition, % at 10 µM; hit rate 3.8% among 220,000; AID 2732;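 active = compounds that reduced the stress-induced luciferase reporter signal by more than about 70% of percent inhibition, limit read from the data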
Tb MetRS inh: Trypanosoma brucei MetRS inhibition | purified T. brucei MetRS, ATP depletion, Kinase-Glo luminescence | inhibition, % at 11.9 µM | hit rate 0.4% among 360,000;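 active = inhibition above a per-plate cutoff of the control wells' mean inhibition plus 3 SD, cut at about 5.5% in these data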
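Test system – parasite MetRS enzyme · Reagent – substrates ATP, L-methionine and bulk Escherichia coli tRNA · Doses – 11.9 µM compound single dose, 0.9% DMSO · Times – 15 min enzyme-compound preincubation, 2 h reaction, 10 min detection, 25 °C · Signal – Kinase-Glo luminescence, ATP depletion format · Controls – DMSO-only wells as low control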
XBP1 UPR activ: activators of adaptive arm of unfolded protein response (XBP1). CHO-XBP1 luciferase reporter, IRE1-XBP1 UPR activation, luminescence; percent of tunicamycin response, DMSO as zero. hit rate 0.33% among 330,000. AID 463104. activation, % at 20 µM;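 active = versus positive control, 20 µM dose yields 30% or more activation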
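Test system: CHO-XBP1 luciferase reporter cells | Buffer or medium: Serum-containing F12 medium, 10% FBS | Schedule: 6 h compound exposure at 37 °C, 5% CO2 | Detection: Steady-Glo luciferase glow luminescence, 10 min after reagent addition | Read-out basis: Activation, % of tunicamycin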
V-ATPase pHluor: alters yeast V-ATPase proton transport; response, % at 10 µM; hit rate 0.37% among 350,000; AID 504577; S. cerevisiae, pHLuorin cytosolic pH fluorescence; in the data active = response mostly above about 7.3%, no sharp cut-off; inactive = mostly below about 5.4%; also: actives read high
VATPase regulator: yeast V-ATPase proton transport regulation | shares compounds with V-ATPase pHluor | AID 602197 | response, % at 10 µM | hit rate 2% among 980 | S. cerevisiae pHLuorin cytosolic pH; in the data active = response above about 24%
Of the large screens only hits and unclear results are named; the others gave an inactive call (follow-up assays come after a bar, where shown).

O=C(NCCc1c[nH]c2ccccc12)C1CCC(=O)N(CCc2cccc(F)c2)C1 (stereo not drawn)	V-ATPase pHluor 11.1 (no result: CHOP inh) | VATPase regulator inactive
COc1ccccc1CNC(=O)C1CCN(c2ncnc3c2nc2n3CCCCC2)CC1	V-ATPase pHluor 11.7 (no result: CHOP inh) | VATPase regulator inactive
O=C(CSc1nnc(-c2ccccc2)o1)OCc1ccccc1	none | VATPase regulator inactive
O=C(CSc1nnc(CCCN2C(=O)c3cccc4cccc(c34)C2=O)n1-c1ccccc1)NCCCN1CCOCC1	none
CCOC(=O)c1c(C)[nH]c(C)c1C(=O)COC(=O)c1ccc(Cl)nc1	none (no result: CHOP inh)
COc1cc(/C=N/NC(=O)CN2CCCCC2)ccc1OCc1ccccc1	V-ATPase pHluor 9.6 | VATPase regulator inactive
COc1ccc(NC(=O)C2CC(=O)N/C(=N/N=C/c3ccccc3)S2)cc1 (stereo not drawn)	none
COc1ccc(-c2nc(CN3CCN(c4cc(C)nc(C)c4)CC3)c(C)o2)c2ccccc12	none
Cc1ccc(Nc2nc3ccccc3c(=O)[nH]2)cc1C	V-ATPase pHluor 11.2 | VATPase regulator inactive
COc1ccccc1NC(=O)C(C)OC(=O)CCCOc1ccccc1 (stereo not drawn)	V-ATPase pHluor 10.9 (no result: CHOP inh) | VATPase regulator inactive
Cc1cc(C)c(OCCOCCN2CCNCC2)c(C)c1	V-ATPase pHluor 16.4 | VATPase regulator inactive
Cc1cccc(N2CCN(C(=O)c3cc(=O)[nH]c4ccccc34)CC2)c1C	V-ATPase pHluor 14.1 | VATPase regulator inactive
CC(C)(C)NC(=O)c1cc2c(ccc3ccccc32)oc1=O	V-ATPase pHluor 8.9 (no result: CHOP inh) | VATPase regulator inactive
Cc1cc(Oc2ccccc2)nc2ccc(O)cc12	none (no result: UPR CHOP act, Tb MetRS inh, XBP1 UPR activ, V-ATPase pHluor)
Cc1cc(C)n2c(NCc3ccccc3)c(-c3cc4ccccc4o3)nc2n1	none (no result: UPR CHOP act, CHOP inh, XBP1 UPR activ, V-ATPase pHluor)
Cc1c(-c2ccccc2)c(-c2ccc(OCCN(C)C)cc2)n2ccccc12	none (no result: UPR CHOP act, CHOP inh, XBP1 UPR activ)
O=C(CSC1=NCCS1)Nc1ccc(F)cc1	none | VATPase regulator inactive
CC(=O)Nc1ccc(N=Nc2ccc(O)cc2)cc1	none
O=S1(=O)C=C(SCCN2CCCCC2)c2ccccc21	none | VATPase regulator inactive
Cc1cc(C(=O)O)c2ccccc2n1	V-ATPase pHluor 16.2 | VATPase regulator inactive
COc1ccccc1N1CCN(C2CCCN(S(=O)(=O)c3ccc(C)cc3)C2)CC1 (stereo not drawn)	V-ATPase pHluor 10.3 (no result: CHOP inh) | VATPase regulator inactive
Cc1ccc(S(=O)(=O)ON2C(=O)c3cccc4cccc(c34)C2=O)cc1	none
CCCCN=C1NN=C(c2ccc3c(c2)OCCO3)CS1	none
COC(=O)c1cnc(SCc2ccc(Cl)cc2)n1C	CHOP inh 75.3, V-ATPase pHluor 6.3 | VATPase regulator inactive
Cc1nc(NC(=O)c2c(-c3ccccc3Cl)noc2C)sc1C	V-ATPase pHluor 12.9 (no result: CHOP inh) | VATPase regulator inactive
C=CCn1c(COc2ccc(Cl)cc2)nnc1SCC(=O)N/N=C/c1cccc(O)c1	none
O=C(CCl)N1CCN(C(=O)C2COc3ccccc3O2)CC1 (stereo not drawn)	V-ATPase pHluor 14.1 (no result: CHOP inh) | VATPase regulator inactive
COc1ccc(/C=N/NC(=O)c2[nH]c3ccc(Br)cc3c2-c2ccccc2)c(C(=O)O)c1OC	none
COC(=O)C[C@@H]1CC[C@H](NC(=O)Nc2ccc(OC)cc2)[C@@H](CO)O1	none (no result: UPR CHOP act, CHOP inh, XBP1 UPR activ, V-ATPase pHluor)
COc1ccc(NC(=O)C2c3ccccc3OCC(=O)N2Cc2ccco2)cc1 (stereo not drawn)	none (no result: UPR CHOP act, CHOP inh, XBP1 UPR activ, V-ATPase pHluor)
C[C@@H]1CN([C@@H](C)CO)C(=O)CCCn2cc(nn2)CO[C@H]1CN(C)S(=O)(=O)c1ccccc1F	none (no result: UPR CHOP act, CHOP inh, XBP1 UPR activ)
COc1ccccc1CNC(=O)c1oc2ccc(S(=O)(=O)N3CCOCC3)cc2c1C	none (no result: CHOP inh)
Cc1ccc(Cl)cc1NC(=O)COC(=O)c1ccccc1O	none
COc1ccccc1CNC(=O)c1oc2ccc(S(=O)(=O)N3CCCC3)cc2c1C	V-ATPase pHluor 7.2 | VATPase regulator inactive
COc1ccccc1CNC(=O)CNC(=O)c1sc2ccccc2c1Cl	none (no result: CHOP inh)
CC(C)CNC(C(=O)Nc1ccc([N+](=O)[O-])cc1Br)c1ccccc1 (stereo not drawn)	V-ATPase pHluor 10.8 | VATPase regulator inactive
c1ccc(CSC2=NCCCN2)cc1	none | VATPase regulator inactive
CSc1nc(N)c(NC(=O)c2ccc(Br)o2)c(=O)[nH]1	V-ATPase pHluor 11.1 (no result: CHOP inh) | VATPase regulator inactive
Cc1cc(C)cc(OCCCn2ccnc2)c1	V-ATPase pHluor 9.0 (no result: CHOP inh) | VATPase regulator inactive
CCCCC(CC)COC1(c2ccccc2)OC(=O)c2ccccc21 (stereo not drawn)	none
CCOc1ccc(-c2nnc(SCC(=O)NC3CC3)o2)cc1	V-ATPase pHluor 10.0 (no result: CHOP inh) | VATPase regulator inactive
COCc1nc2sc(C)c(C)c2c(=O)[nH]1	V-ATPase pHluor 12.2 | VATPase regulator inactive
Cc1onc(-c2ccccc2)c1C(=O)c1c[nH]c(C(=O)NCc2ccncc2)c1	V-ATPase pHluor 10.8 | VATPase regulator inactive
Cc1cc(C)nc(SC2=CS(=O)(=O)c3ccccc32)n1	none | VATPase regulator inactive
CCN(CC)C(=O)CSc1nnc(-c2ccccc2)o1	none | VATPase regulator inactive
O=S(=O)(c1ccc(S(=O)(=O)N2CCCC2)cc1)N1CCCCCC1	none
C[C@H](CO)N1C[C@H](C)[C@@H](CN(C)Cc2cccc3c2OCCCO3)OCc2cnnn2CCCC1=O	V-ATPase pHluor 9.4 (no result: UPR CHOP act, CHOP inh, XBP1 UPR activ) | VATPase regulator inactive
COCCCNC(=O)c1ccc2c(=O)n(Cc3ccc4c(c3)OCO4)c(=S)[nH]c2c1	none
c1ccc(Cn2nnnc2CN2CCN(Cc3ccc4c(c3)OCO4)CC2)cc1	V-ATPase pHluor 6.8 | VATPase regulator inactive
Cn1c2ccccc2c2cc(/C=N/NC(=O)c3cc(O)cc(O)c3)ccc21	none (no result: CHOP inh)
Cc1ccc(S(=O)(=O)N(C)c2ccc(C(=O)N(C)Cc3nc4ccccc4c(=O)[nH]3)cc2)cc1	none (no result: CHOP inh)
CC(=O)Nc1ccc(NC(=O)CSc2nnc(NC(=O)Cc3ccc(F)cc3)s2)cc1	V-ATPase pHluor 8.3 (no result: CHOP inh) | VATPase regulator inactive
Cc1c(OC(C)C(=O)NCC(O)c2ccccc2)ccc2c3c(c(=O)oc12)CCCC3 (stereo not drawn)	V-ATPase pHluor 10.2 (no result: CHOP inh) | VATPase regulator inactive
COCCN1CCN(C(=O)C2CCC(=O)N(CCc3cccc(F)c3)C2)CC1 (stereo not drawn)	V-ATPase pHluor 7.4 (no result: CHOP inh) | VATPase regulator inactive
O=C(CS(=O)(=O)c1ccc(F)cc1)Nc1nnc(-c2ccccc2Cl)o1	none (no result: CHOP inh)
Cc1ccc(NC(=O)CCC(=O)N/N=C/c2ccccc2O)cc1	none (no result: CHOP inh)
CCCCN(c1ccccc1)S(=O)(=O)c1cccc(C(=O)Nc2c(C)n(C)n(-c3ccccc3)c2=O)c1	none (no result: UPR CHOP act, CHOP inh, XBP1 UPR activ)
CCCCNC(=O)Oc1cc(CCl)on1	none (no result: Tb MetRS inh, V-ATPase pHluor)
CCOC(=O)c1cccc(C(=O)OCC)n1	none | VATPase regulator inactive
COc1ccc(NC(=O)CC2C(=O)N(Cc3ccccc3)C(=S)N2CCN2CCOCC2)cc1 (stereo not drawn)	none
CC(=O)N1N=C(c2ccccc2)OC1(C)CC(=O)Nc1ccccc1 (stereo not drawn)	V-ATPase pHluor 8.3 | VATPase regulator inactive
Cc1ccc(-n2nc(C(=O)N3CCOCC3)cc2-c2ccc(Cl)cc2)cc1	none

Screening results: PubChem, several laboratories
